Shown is part of a subset that was picked to be rich in hits.
ABCB1 inh: inhibitors of human ABCB1 transporter, ABCG2 counter-screen | P08183 | CCRF-Adr cells, JC-1 efflux, flow cytometry | inhibition, % at 6.6 µM | 190,000 compounds, 0.067% hits | AID 1326; in the data active = inhibition above about 40%;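 note: higher value means more JC-1 retained so stronger ABCB1 efflux block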
Target sequence (P08183 whole entry, looked up): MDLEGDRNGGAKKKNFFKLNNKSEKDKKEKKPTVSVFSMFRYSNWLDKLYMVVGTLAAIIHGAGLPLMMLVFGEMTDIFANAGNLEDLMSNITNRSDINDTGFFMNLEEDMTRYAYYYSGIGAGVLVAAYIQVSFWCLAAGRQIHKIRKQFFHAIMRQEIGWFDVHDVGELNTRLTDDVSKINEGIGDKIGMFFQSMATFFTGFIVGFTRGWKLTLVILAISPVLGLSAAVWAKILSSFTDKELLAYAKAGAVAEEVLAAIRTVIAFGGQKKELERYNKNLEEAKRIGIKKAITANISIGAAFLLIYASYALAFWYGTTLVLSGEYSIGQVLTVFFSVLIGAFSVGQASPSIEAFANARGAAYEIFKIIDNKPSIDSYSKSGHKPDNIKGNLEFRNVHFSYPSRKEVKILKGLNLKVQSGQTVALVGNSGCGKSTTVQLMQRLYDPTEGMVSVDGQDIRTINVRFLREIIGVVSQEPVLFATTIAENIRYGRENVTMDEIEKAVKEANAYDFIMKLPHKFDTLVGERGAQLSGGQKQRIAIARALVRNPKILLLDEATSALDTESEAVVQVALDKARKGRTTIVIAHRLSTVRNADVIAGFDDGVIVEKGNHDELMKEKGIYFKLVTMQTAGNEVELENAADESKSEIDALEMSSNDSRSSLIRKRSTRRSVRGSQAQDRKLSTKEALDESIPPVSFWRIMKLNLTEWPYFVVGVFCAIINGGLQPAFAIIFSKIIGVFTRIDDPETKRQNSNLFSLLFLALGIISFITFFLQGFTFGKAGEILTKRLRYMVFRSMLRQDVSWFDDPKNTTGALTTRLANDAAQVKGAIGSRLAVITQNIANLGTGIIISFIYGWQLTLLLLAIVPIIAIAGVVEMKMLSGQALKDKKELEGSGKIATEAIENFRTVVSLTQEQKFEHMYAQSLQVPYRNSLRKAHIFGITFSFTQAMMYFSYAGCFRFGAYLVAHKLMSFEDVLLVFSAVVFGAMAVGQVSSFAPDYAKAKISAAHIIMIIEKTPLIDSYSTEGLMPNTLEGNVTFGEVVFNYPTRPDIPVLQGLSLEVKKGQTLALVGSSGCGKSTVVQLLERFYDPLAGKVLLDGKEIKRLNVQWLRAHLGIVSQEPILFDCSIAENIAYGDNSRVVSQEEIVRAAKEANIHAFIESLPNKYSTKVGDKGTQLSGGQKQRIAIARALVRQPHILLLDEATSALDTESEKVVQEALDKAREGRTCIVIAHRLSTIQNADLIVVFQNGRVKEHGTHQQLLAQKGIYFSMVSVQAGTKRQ
ABCG2 inh: inhibitors of human ABCG2 transporter, ABCB1 counter-screen | Q9UNQ0 | IgMXP3 cells, JC-1 efflux, flow cytometry | inhibition, % at 6.6 µM | 190,000 compounds, 0.1% hits | AID 1325;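 active = inhibition above 80%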
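System: two drug-resistant human cell lines, ABCG2 and ABCB1; controls: nicardipine high and DMSO low controls; times: 10 min exposure at 25 °C with rotation, no wash; detection: flow cytometry of retained JC-1 fluorescence; read-out basis: percent efflux inhibition, scaled nicardipine 100% to DMSO 0%; doses: one concentration, 6.6 µM final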
Avidin bead fluor: avidin bead compound fluorescence profile | Avidin beads, compound fluorescence 488/530 nm, flow cytometry; hits give high values | fluorescence (KMESF) at 10 µM | 220,000 compounds, 0.38% hits; in the data active = fluorescence above about 47
L major viab: inhibitors of Leishmania major promastigote growth; Leishmania major promastigotes, resazurin fluorescence viability; inhibition, % at 10 µM; 200,000 compounds, 9% hits;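 note: promastigotes grown with compound for 44 hours at 28 °C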
PKD1 inh: inhibitors of human PKD1 kinase; PKD1 kinase fluorescence polarization assay; inhibition, % (no concentration beside the values); 200,000 compounds, 0.056% hits; AID 797
GSH fluor: compound fluoresces at 488/530 nm on GSH beads; GSH beads flow cytometry, compound fluorescence 488/530 nm; hits give high values; fluorescence (KMESF) at 10 µM; 190,000 compounds, 0.25% hits; AID 1776; in the data active = fluorescence above about 89;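 note: glutathione beads carrying GST-tagged Bcl family fusion proteins plus one bare bead set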
Each line names hits and unclear results; the compound was inactive in the other large screens. Cut-off read from the data, not from the text of the source, unless noted: active = inhibition above about 50%; inactive = the rest.

Nc1c(C(=O)c2ccccc2)sc(Nc2ccccc2)c1S(=O)(=O)c1ccccc1	L major viab 94.8
COc1ccc(OC)c(S(=O)(=O)N2c3cc(F)ccc3CCC2C)c1 (configuration not stated)	L major viab 100
COc1cccc(/C=N/Nc2nc3ccccc3n3cnnc23)c1	none
COc1ccc(N=C(C)C2=C(O)c3ccccc3C2=O)cc1	L major viab 56 (no result: ABCB1 inh)
O=c1c2c3c(sc2n(CCN2CCCC2)c(=O)n1Cc1ccco1)CCCCC3	L major viab 87.2
COc1cc(/C=N/n2cnnc2)ccc1OCc1ccccc1	L major viab 80.3
CCOc1ccccc1NS(=O)(=O)c1cn(C)c(=O)n(C)c1=O	none (no result: ABCB1 inh, ABCG2 inh, L major viab, PKD1 inh, GSH fluor)
Cc1ncccc1C(=O)N1CCCC(CNC(=O)C2(c3ccc(Cl)cc3)CC2)C1 (configuration not stated)	none
Cc1cc(N2CCN(C3CCCCC3)CC2)nc2cccc(O)c12	L major viab 85.0
COc1ccc(OCC(=O)Nc2cccc(NC(=O)c3ccco3)c2)cc1	none
Cc1ccc(CNc2ccc3c(c2)ncn3C(C)(C)C)cc1	none
Oc1c(C=Nc2cccc3cccnc23)sc2ccccc12	L major viab 99.2
Cc1cc(OC(=O)c2c(F)cc(F)cc2F)nc(C)n1	none
COc1ccc(C(=S)N2CCCCCC2)cc1	none
COc1ccc(S(=O)(=O)NCCc2nnc3ccc(SCC(=O)Nc4nc(C)cs4)nn23)cc1	none
CCN1C(=O)c2cccc3c(S(=O)(=O)NCc4ccccn4)ccc1c23	L major viab 65
COc1cc(/C=N/NC(=O)C2CCN(CC(O)COCc3ccccc3)CC2)cc(OC)c1OC (configuration not stated)	none
CCOC(=O)c1ccc(NC(=S)NCc2cccnc2)cc1	none
COC(=O)c1ccc(CN2C(=O)NC(CC(C)C)C2=O)cc1 (configuration not stated)	none
CCOC(=O)C(=O)C1=C(N2CCOCC2)/C(=C\c2ccc(F)cc2)CC1	L major viab 71
CC(=O)N1CCN(C(=S)Nc2ccc(SC(F)F)cc2)CC1	none
CC(NC(=O)/C(=C/c1ccc(OC(F)F)cc1)c1ccccc1)c1ccccc1 (configuration not stated)	L major viab 78
COc1ccc(/C=C/C(=O)NCC(=O)N2CCC(N(C)CCN3CCOCC3)CC2)cc1OC	none
COc1cccc(C(=O)CN(C(=O)c2ccc(Cl)cc2Cl)N2C(=O)c3ccccc3C2=O)c1	none
CC1=CSC2=NC(=O)/C(=C\c3cccn3-c3ccccc3)C(=N)N12	L major viab 88
Cc1ccc(NC(=S)NCCc2ccccc2)c(C)c1	L major viab 80.2
COc1ccc(S(=O)(=O)Nc2cccc(S(=O)(=O)N3CCCCCC3)c2)cc1	none
Cc1ccc(-c2nn[nH]n2)cc1	none (no result: Avidin bead fluor)
COc1ccccc1CNC(=S)Nc1ccc2nc(N3CCN(C)CC3)cc(C)c2c1	L major viab 100.4
CCCNc1nc(Nc2ccc(C)cc2)nc(N2CCCC2)n1	L major viab 89.0
Oc1ccc(CNc2ccccc2F)c2cccnc12	L major viab 73
CCCC(C(=O)NC1=NCCS1)c1ccccc1 (configuration not stated)	none
COc1ccc(NC(=O)C2CCC(CNc3c(N4CCCCC4)c(=O)c3=O)CC2)cc1OC (configuration not stated)	none
CCOC(=O)C1(Cc2ccccc2)CCN(Cc2ccon2)CC1	none
CN(C)CCn1c(=O)n(Cc2ccco2)c(=O)c2c3c(sc21)CCCCC3	L major viab 88.1
COC(=O)c1[nH]c2ccc(F)cc2c1NS(=O)(=O)c1ccc(OC)cc1OC	L major viab 97
CCOC(=O)c1cnc2c(N=Nc3cccc(Cl)c3)c(N)nn2c1N	none
CCOc1cc(NC(=S)NC)c(OCC)cc1NC(=O)c1ccc(OC)cc1	none
COc1ccc(C(=O)C2CCCN(C(=O)/C=C/c3ccccn3)C2)c(C)c1 (configuration not stated)	none
COc1cc(NC(=O)c2cccs2)c(C(=O)OCC(=O)c2cc(C)n(-c3ccc(F)cc3)c2C)cc1OC	L major viab 90.4
O=C(CNc1ccccc1)N/N=C/c1ccc([N+](=O)[O-])cc1	none
CC1CCC(C(C)C)C2=C1C(C#N)(C#N)C(C#N)(C#N)C(c1ccccc1)N2 (configuration not stated)	L major viab 99.7
CC(C)C(C(=O)NCc1ccco1)N(C(=O)CNS(=O)(=O)c1ccc(Cl)cc1)C1CCCC1 (configuration not stated)	L major viab 89
Cc1ccc(S(=O)(=O)/N=C(\c2ccccc2)N(C)S(=O)(=O)c2ccccc2)cc1	L major viab 63.2
CCc1ccc(OCC(=O)NC(C)(C)C)cc1	L major viab 62.7
COC(=O)[C@H](CC(C)C)NC(=O)NCCC1=CCCCC1	none (no result: ABCB1 inh, ABCG2 inh, L major viab, PKD1 inh, GSH fluor)
CC(C)CCNC(=O)C(CC(C)C)N(Cc1ccc2c(c1)OCO2)C(=O)c1snc(C(N)=O)c1N (configuration not stated)	L major viab 92.3
Cc1nn(-c2nc3ccccc3n2Cc2ccccc2)c2c1C(=O)CC(C)(C)C2	none
Cc1ccc(NC(=O)COc2ccccc2CNC(C)(C)CC(C)(C)C)cc1	L major viab 100.4
O=C(CCl)N=c1sccn1Cc1ccc(Cl)cc1Cl	L major viab 86
Cc1cc(C)cc(OCC(=O)N/N=C/c2ccc([N+](=O)[O-])o2)c1	L major viab 96
CN(C)S(=O)(=O)c1ccc(C(=O)N2CCN(S(=O)(=O)c3cccs3)CC2)cc1	L major viab 74.8
Cc1ccc(NC(=O)C(Cc2ccccc2)N2C(=O)C3C4CCC(C4)C3C2=O)cc1Cl (configuration not stated)	L major viab 88.4
CC1=CC(C)(C)N=C(Nc2nc(C)c3cc(C)cc(C)c3n2)N1	L major viab 97
CCSc1ccc(-c2cccc([N+](=O)[O-])c2)nn1	none
O=C(NC1CC1)C1CCCN1S(=O)(=O)c1ccc2ccccc2c1 (configuration not stated)	none
CC(=O)NCc1ccc(C(=O)O)cc1	none (no result: ABCB1 inh, ABCG2 inh, L major viab, PKD1 inh, GSH fluor)
O=S(=O)(c1cccs1)N1CCN(c2ccc(O)cc2)CC1	none (no result: ABCB1 inh, ABCG2 inh, L major viab, PKD1 inh, GSH fluor)
Cc1nn(-c2ccccc2)c2c1C(=O)N(Cc1ccccc1)C(=O)C(C)(C)C2	L major viab 84
Cc1ccc(C(=O)Nc2ccc(F)cc2)o1	L major viab 51
c1ccc(C2=Nn3c(nnc3-c3ccncc3)SC2)cc1	none
Cn1cnnc1SC1c2cccc3cccc(c23)C1NS(=O)(=O)c1ccccc1 (configuration not stated)	none
O=CN1CCCN(Cc2nc(-c3cccc(Cl)c3)no2)CC1	none
CCc1ccc(C(=O)C(C)OC(=O)C2COc3ccccc3O2)cc1 (configuration not stated)	none
O=C(O)/C=C/C(=O)c1ccc2c(c1)NC(=O)CO2	none
O=c1c2ccccc2[nH]c(=S)n1Cc1ccc2c(c1)OCO2	none
CNC(=O)CC12CC3CC(CC(C3)C1)C2	GSH fluor 261

Bioassay records as filed in PubChem BioAssay.
